The values that follow come from ChEMBL document CHEMBL3393037, “Design, synthesis, and biological evaluation of aminothiazole derivatives against the fungal pathogens Histoplasma capsulatum and Cryptococcus neoformans” (Bioorg Med Chem, 2015).

Each structure is given as a SMILES string. In brackets after ≈: the same amount, converted by molar mass. Bounds are passed on as bounds.

Data set [1] can be described thus: Antifungal activity against Histoplasma capsulatum G217B ATCC 26032 assessed as inhibition of visible growth after 5 days. It counts as functional. The method, boiled down:
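Wild-type G217B yeasts kept in HMM at 37 °C under 5% CO2. Wells held 2×10^5 yeasts (hemocytometer count) with a two-fold dilution series from 40 to 0.078 µM, at 1% DMSO in the top dilution. Plates were agitated twice daily and growth followed by A595 over 5 days. MIC is the lowest concentration with no visible growth on visual inspection of the plates.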

The next data set relates to Cryptococcus neoformans. Nature of the data set: Antifungal activity against Cryptococcus neoformans MATalpha serotype A strain H99 assessed as inhibition of visible growth after 5 days. It is filed as functional. As to conditions: MATalpha serotype A strain H99, 120 h.
Data set [2] can be described thus: Cytotoxicity against human HepG2 cells after 72 hrs by crystal violet staining method. It is filed as cell-based. As to conditions: for CC50 at 72 h: read-out: MIC50; for MCC at 72 h: read-out: MIC. In a few lines:
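HepG2 cells in MEM with 10% FBS and 2 mM L-glutamine were seeded at 1×10^4 per well and left to adhere overnight. Compound was added at 0.3 to 80 µM for 72 h. Cells were fixed in 3% paraformaldehyde, stained with 0.1% crystal violet, and the dye taken up in 10% acetic acid and read at A590. Values were normalised to DMSO-matched controls, in triplicate.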

A short description of data set [3]: Selectivity index, ratio of MIC50 for human HepG2 cells to MIC50 for Histoplasma capsulatum strain G217B ATCC 26032.
Data set [4] is described as follows: Cytotoxicity against mouse P388D1 […] cells after 48 hrs by crystal violet staining method. It is filed as cell-based. As to conditions: P388D1, 48 h.

Usually MIC stands for the lowest concentration that inhibits growth of the organism. Usually MIC50 stands for an inhibitory concentration at the 50% level, which refers to growth in some studies and to a panel of isolates in others. For orientation: IC50 means the concentration that gives 50% inhibition. A higher IC50 goes with weaker potency. For the compound `O=C(Nc1ncc(Cc2cccc3ccccc23)s1)C1CCCCC1`, in data set [1], the MIC came to 0.6 µM (≈ 0.21 µg/mL) and the MIC50 stood at 0.4 µM (≈ 0.14 µg/mL). For the same compound, in the data set on Cryptococcus neoformans, the MIC turned out to be 0.6 µM (≈ 0.21 µg/mL) and the MIC50 came to 0.4 µM (≈ 0.14 µg/mL). Also, in data set [2], the CC50 at 72 h was found to be 39 µM. In addition, in data set [3], the Ratio came out at 97. This compound also returned an IC50 in data set [4] of 54 µM.

Turning to `O=C(CCC1CCCCC1)Nc1ncc(Cc2cccc3ccccc23)s1`, the MIC in data set [1] was 1.3 µM (≈ 0.492 µg/mL); in the data set with Cryptococcus neoformans, greater than 20 µM. In addition, the MIC50 in data set [1] was 0.4 µM (≈ 0.151 µg/mL); with Cryptococcus neoformans it was greater than 10 µM. The CC50 at 72 h in data set [2] is greater than 40 µM. Also, the Ratio in data set [3] was greater than 100.

Turning to `Cc1cccc(Cc2cnc(NC(=O)C3CCC3)s2)c1`, the MIC50 in data set [1] was found to be 2.5 µM (≈ 0.716 µg/mL). Moreover, the MCC at 72 h in data set [2] came to 20 µM.

`O=C(CCC1CCCCC1)Nc1ncc(Cc2ccccc2)s1`: the MIC was 1.3 µM (≈ 0.427 µg/mL) in data set [1] and greater than 20 µM with Cryptococcus neoformans. The figures for the MIC50 (in data set [1]; in the data set with Cryptococcus neoformans) were 0.7 µM (≈ 0.23 µg/mL) and greater than 10 µM, respectively. The CC50 at 72 h in data set [2] is greater than 40 µM. Further, in data set [3], the Ratio was greater than 44.

For `O=C(CC1CCCCC1)Nc1ncc(Cc2ccccc2)s1`, in data set [1], the MIC was 2.5 µM (≈ 0.786 µg/mL) and the MIC50 was determined as 0.7 µM (≈ 0.22 µg/mL). Also, in the data set on Cryptococcus neoformans, the MIC was greater than 20 µM and the MIC50 is greater than 10 µM. The CC50 at 72 h in data set [2] is greater than 40 µM. The Ratio in data set [3] is given as greater than 44.

On to `O=C(Nc1ncc(Cc2ccccc2)s1)C1CCCCC1`, for which, in data set [1], the MIC was determined as 5 µM (≈ 1.5 µg/mL) and the MIC50 was determined as 1.6 µM (≈ 0.481 µg/mL). Further, in the data set on Cryptococcus neoformans, the MIC is 5 µM (≈ 1.5 µg/mL) and the MIC50 was 1.3 µM (≈ 0.391 µg/mL). Besides, the CC50 at 72 h in data set [2] is greater than 40 µM. The Ratio in data set [3] is given as greater than 21.

`O=C(Nc1ncc(Cc2cccc3ccccc23)s1)C1CCCC1`: in data set [1], the MIC was found to be 1.3 µM (≈ 0.437 µg/mL) and the MIC50 turned out to be 0.8 µM (≈ 0.269 µg/mL). In the data set on Cryptococcus neoformans, the minimum inhibitory concentration (MIC) came to 1.3 µM (≈ 0.437 µg/mL) and the MIC50 was determined as 0.8 µM (≈ 0.269 µg/mL). In addition, the CC50 at 72 h in data set [2] was greater than 40 µM. In addition, the Ratio in data set [3] is recorded as greater than 57.

On to `O=C(CCC1CCCCC1)Nc1ncc(Cc2cccc(F)c2)s1`, for which, in data set [1], the MIC came to 2.5 µM (≈ 0.866 µg/mL) and the MIC50 was 0.8 µM (≈ 0.277 µg/mL). In the data set with Cryptococcus neoformans, the MIC was greater than 20 µM and the MIC50 was greater than 10 µM. Moreover, in data set [2], the CC50 at 72 h was determined as 40 µM. The Ratio in data set [3] turned out to be 57.

On to `O=C(Nc1ncc(Cc2ccccc2)s1)C1CCCC1`, for which the MIC in data set [1] was 5 µM (≈ 1.43 µg/mL); with Cryptococcus neoformans, 10 µM (≈ 2.86 µg/mL). The MIC50 in data set [1] turned out to be 1.6 µM (≈ 0.458 µg/mL); with Cryptococcus neoformans it was 3.6 µM (≈ 1.03 µg/mL). Further, in data set [2], the CC50 at 72 h is greater than 40 µM. The Ratio in data set [3] is listed as greater than 24.

`CC(C)C(=O)Nc1ncc(Cc2cccc3ccccc23)s1`: in data set [1], the MIC is 2.5 µM (≈ 0.776 µg/mL) and the MIC50 was determined as 1.5 µM (≈ 0.466 µg/mL). In the data set on Cryptococcus neoformans, the MIC is greater than 20 µM and the MIC50 was greater than 10 µM.

As for `O=C(Nc1ncc(CCc2ccccc2)s1)C1CCCC1`, the minimum inhibitory concentration (MIC) in data set [1] was 2.5 µM (≈ 0.751 µg/mL); with Cryptococcus neoformans, 5 µM (≈ 1.5 µg/mL). Also, the MIC50 in data set [1] turned out to be 0.9 µM (≈ 0.27 µg/mL); with Cryptococcus neoformans, 2.7 µM (≈ 0.811 µg/mL).

Take `O=C(CCC1CCCCC1)Nc1ncc(CCc2ccccc2)s1`: the MIC in data set [1] is 2.5 µM (≈ 0.856 µg/mL); with Cryptococcus neoformans, greater than 20 µM. The MIC50 in data set [1] is 0.7 µM (≈ 0.24 µg/mL); in the data set on Cryptococcus neoformans it was greater than 10 µM. Besides, the CC50 at 72 h in data set [2] was greater than 40 µM. Moreover, in data set [3], the Ratio is on record as greater than 50.

Regarding `NC(=O)c1cc(-c2ccccc2)sc1NC(=O)c1ccc2c(c1)OCCO2`, the MIC50 in data set [1] came out at 2.5 µM (≈ 0.951 µg/mL). Besides, the MCC at 72 h in data set [2] was determined as 10 µM.

On to `O=C(CC1CCCCC1)Nc1ncc(Cc2cccc3ccccc23)s1`, for which the MIC in data set [1] is 0.6 µM (≈ 0.219 µg/mL); in the data set on Cryptococcus neoformans it was greater than 20 µM. Further, the MIC50 in data set [1] is 0.4 µM (≈ 0.146 µg/mL); with Cryptococcus neoformans, greater than 10 µM. The CC50 at 72 h in data set [2] worked out at 37 µM. In data set [3], the Ratio is listed as 92.

Consider `O=C(CCC1CCCCC1)Nc1ncc(Cc2cccc(Cl)c2)s1`, for which, in data set [1], the minimal inhibitory concentration (MIC) was determined as 2.5 µM (≈ 0.907 µg/mL) and the MIC50 amounted to 1.1 µM (≈ 0.399 µg/mL). Further, in the data set with Cryptococcus neoformans, the minimum inhibitory concentration (MIC) was greater than 20 µM and the MIC50 is greater than 10 µM. In addition, the CC50 at 72 h in data set [2] is 39 µM. Besides, the Ratio in data set [3] stood at 65.
